Results: ChEMBL document CHEMBL1142148, “Antibiotic susceptibility profile of bifidobacteria as affected by oxgall, acid, and hydrogen peroxide stress” (2007)
≈ marks a conversion by molar mass, not a printed value.

Columns and labels:
[1] = test system: Bifidobacterium thermophilum; experiment: Antimicrobial activity against 60 min 1 M HCl-stressed Bifidobacterium thermophilum ATCC 25866 after 18 hrs; type: functional
How it was run: (§1)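 Mid-log MRS culture pelleted and resuspended in MRS broth brought to pH 2.0 with 1 M HCl, held anaerobically at 37°C for 60 min, then subcultured in MRS (pH 6.5) for 24 h anaerobically before MIC testing by broth microdilution (as for unstressed cells). Table footnote gives 18 h anaerobic regrowth after the stress. MIC is the median of four repetitions.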

Bifidobacterium longum [2] = experiment: Antimicrobial activity against 90 mins hydrogen peroxide-stressed Bifidobacterium longum ATCC 15707 after 18 hrs; type: functional
How it was run: (§2)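 Stress applied for 90 min at 37°C under anaerobic conditions, using MRS (initial pH 6.5) containing H2O2 at each strain's own inhibitory concentration. The H2O2 level was set beforehand by microplate tolerance testing. Challenged cells were regrown in MRS for 24 h (footnote: 18 h) before MIC testing by broth microdilution. Median of four repetitions.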

[3] = test system: Bifidobacterium thermophilum; experiment: Antimicrobial activity against 90 mins oxgall-stressed Bifidobacterium thermophilum ATCC 25866 after 18 hrs; type: functional
How it was run: (§3)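 Cells pelleted from mid-log MRS culture and resuspended in MRS (initial pH 6.5) with 0.3% (wt/vol) oxgall for 90 min anaerobically at 37°C. They were then regrown in MRS pH 6.5 for 24 h (footnote: 18 h) anaerobically and tested for MIC by the same broth microdilution assay. Median of four repetitions.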

Bifidobacterium longum [4] = experiment: Antimicrobial activity against Bifidobacterium longum R0175; type: functional
How it was run: (§4)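 Broth microdilution in MRS plus 0.05% L-cysteine-HCl. Mid-log culture adjusted to OD650 0.1, giving about 2.5 × 10^4 to 5.0 × 10^4 CFU/well, then added to twofold serial dilutions of agent. Plates incubated anaerobically at 37°C for 18 h and read at OD650. MIC is the lowest concentration matching the uninoculated blank OD, taken as the median of four repeats.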

Bifidobacterium bifidum [5] = experiment: Antimicrobial activity against 90 mins oxgall-stressed Bifidobacterium bifidum R0071 after 18 hrs; type: functional; how it was run: as §3
Bifidobacterium longum [6] = experiment: Antimicrobial activity against 60 min 1 M HCl-stressed Bifidobacterium longum R0175 after 18 hrs; type: functional; how it was run: as §1
Bifidobacterium breve [7] = experiment: Antimicrobial activity against 90 mins hydrogen peroxide-stressed Bifidobacterium breve R0070 after 18 hrs; type: functional; how it was run: as §2
[8] = test system: Bifidobacterium pseudolongum; experiment: Antimicrobial activity against 60 min 1 M HCl-stressed Bifidobacterium pseudolongum ATCC 25562 after 18 hrs; type: functional; how it was run: as §1
[9] = Antimicrobial activity against Bifidobacterium infantis ATCC 15697; type: functional, Bifidobacterium longum subsp. infantis; details: Bifidobacterium longum; how it was run: as §4
Bifidobacterium bifidum [10] = experiment: Antimicrobial activity against 90 mins oxgall-stressed Bifidobacterium bifidum ATCC 15696 after 18 hrs; type: functional; how it was run: as §3
Bifidobacterium longum [11] = experiment: Antimicrobial activity against 90 mins hydrogen peroxide-stressed Bifidobacterium longum ATCC 15708 after 18 hrs; type: functional; how it was run: as §2
Bifidobacterium longum [12] = experiment: Antimicrobial activity against 90 mins hydrogen peroxide-stressed Bifidobacterium longum R0175 after 18 hrs; type: functional; how it was run: as §2
Bifidobacterium longum [13] = experiment: Antimicrobial activity against Bifidobacterium longum ATCC 15707; type: functional; how it was run: as §4
Bifidobacterium bifidum [14] = experiment: Antimicrobial activity against Bifidobacterium bifidum BB12; type: functional; how it was run: as §4
Bifidobacterium longum [15] = experiment: Antimicrobial activity against 90 mins oxgall-stressed Bifidobacterium longum R0175 after 18 hrs; type: functional; how it was run: as §3
[16] = test system: Bifidobacterium pseudolongum; experiment: Antimicrobial activity against Bifidobacterium pseudolongum ATCC 25562; type: functional; how it was run: as §4
Bifidobacterium longum [17] = experiment: Antimicrobial activity against Bifidobacterium longum P/N 601377; type: functional; how it was run: as §4
Bifidobacterium breve [18] = experiment: Antimicrobial activity against Bifidobacterium breve ATCC 15700; type: functional; how it was run: as §4
Bifidobacterium bifidum [19] = experiment: Antimicrobial activity against 90 mins oxgall-stressed Bifidobacterium bifidum BB12 after 18 hrs; type: functional; how it was run: as §3
Bifidobacterium animalis [20] = experiment: Antimicrobial activity against 90 mins hydrogen peroxide-stressed Bifidobacterium animalis ATCC 27536 after 18 hrs; type: functional; how it was run: as §2
Bifidobacterium longum [21] = experiment: Antimicrobial activity against 90 mins oxgall-stressed Bifidobacterium longum ATCC 15707 after 18 hrs; type: functional; how it was run: as §3
Bifidobacterium breve [22] = experiment: Antimicrobial activity against 90 mins oxgall-stressed Bifidobacterium breve R0070 after 18 hrs; type: functional; how it was run: as §3
Bifidobacterium longum [23] = experiment: Antimicrobial activity against 60 min 1 M HCl-stressed Bifidobacterium longum ATCC 15707 after 18 hrs; type: functional; how it was run: as §1
Bifidobacterium bifidum [24] = experiment: Antimicrobial activity against Bifidobacterium bifidum R0071; type: functional; how it was run: as §4
Bifidobacterium bifidum [25] = experiment: Antimicrobial activity against 60 min 1 M HCl-stressed Bifidobacterium bifidum BB12 after 18 hrs; type: functional; how it was run: as §1
Bifidobacterium breve [26] = experiment: Antimicrobial activity against 60 min 1 M HCl-stressed Bifidobacterium breve ATCC 15700 after 18 hrs; type: functional; how it was run: as §1
Bifidobacterium bifidum [27] = experiment: Antimicrobial activity against 60 min 1 M HCl-stressed Bifidobacterium bifidum R0071 after 18 hrs; type: functional; how it was run: as §1
Bifidobacterium bifidum [28] = experiment: Antimicrobial activity against Bifidobacterium bifidum ATCC 15696; type: functional; how it was run: as §4
Bifidobacterium breve [29] = experiment: Antimicrobial activity against 60 min 1 M HCl-stressed Bifidobacterium breve R0070 after 18 hrs; type: functional; how it was run: as §1
Bifidobacterium animalis [30] = experiment: Antimicrobial activity against Bifidobacterium animalis ATCC 27536; type: functional; how it was run: as §4
Bifidobacterium breve [31] = experiment: Antimicrobial activity against Bifidobacterium breve R0070; type: functional; how it was run: as §4
Bifidobacterium longum [32] = experiment: Antimicrobial activity against 60 min 1 M HCl-stressed Bifidobacterium longum P/N 601377 after 18 hrs; type: functional; how it was run: as §1
Bifidobacterium animalis [33] = experiment: Antimicrobial activity against 90 mins oxgall-stressed Bifidobacterium animalis ATCC 27536 after 18 hrs; type: functional; how it was run: as §3
Bifidobacterium longum [34] = experiment: Antimicrobial activity against 90 mins hydrogen peroxide-stressed Bifidobacterium longum P/N 601377 after 18 hrs; type: functional; how it was run: as §2
Bifidobacterium longum [35] = experiment: Antimicrobial activity against 90 mins oxgall-stressed Bifidobacterium longum ATCC 15708 after 18 hrs; type: functional; how it was run: as §3
Bifidobacterium animalis [36] = experiment: Antimicrobial activity against 60 min 1 M HCl-stressed Bifidobacterium animalis ATCC 27536 after 18 hrs; type: functional; how it was run: as §1
Bifidobacterium breve [37] = experiment: Antimicrobial activity against 90 mins oxgall-stressed Bifidobacterium breve ATCC 15700 after 18 hrs; type: functional; how it was run: as §3
[38] = test system: Bifidobacterium thermophilum; experiment: Antimicrobial activity against 90 mins hydrogen peroxide-stressed Bifidobacterium thermophilum ATCC 25866 after 18 hrs; type: functional; how it was run: as §2
[39] = Antimicrobial activity against 90 mins oxgall-stressed Bifidobacterium infantis ATCC 15697 after 18 hrs; type: functional, Bifidobacterium longum subsp. infantis; details: Bifidobacterium longum; how it was run: as §3
Bifidobacterium breve [40] = experiment: Antimicrobial activity against 90 mins hydrogen peroxide-stressed Bifidobacterium breve ATCC 15700 after 18 hrs; type: functional; how it was run: as §2
Bifidobacterium longum [41] = experiment: Antimicrobial activity against 90 mins oxgall-stressed Bifidobacterium longum P/N 601377 after 18 hrs; type: functional; how it was run: as §3
Bifidobacterium longum [42] = experiment: Antimicrobial activity against Bifidobacterium longum ATCC 15708; type: functional; how it was run: as §4
[43] = Antimicrobial activity against 60 min 1 M HCl-stressed Bifidobacterium infantis ATCC 15697 after 18 hrs; type: functional, Bifidobacterium longum subsp. infantis; details: Bifidobacterium longum; how it was run: as §1
Bifidobacterium bifidum [44] = experiment: Antimicrobial activity against 90 mins hydrogen peroxide-stressed Bifidobacterium bifidum R0071 after 18 hrs; type: functional; how it was run: as §2
[45] = test system: Bifidobacterium thermophilum; experiment: Antimicrobial activity against Bifidobacterium thermophilum ATCC 25866; type: functional; how it was run: as §4
Bifidobacterium bifidum [46] = experiment: Antimicrobial activity against 90 mins hydrogen peroxide-stressed Bifidobacterium bifidum BB12 after 18 hrs; type: functional; how it was run: as §2
[47] = test system: Bifidobacterium pseudolongum; experiment: Antimicrobial activity against 90 mins oxgall-stressed Bifidobacterium pseudolongum ATCC 25562 after 18 hrs; type: functional; how it was run: as §3

MIC [1]: 500 µg/mL (≈ 1030 µM)
MIC (Bifidobacterium longum [2]): 500 µg/mL (≈ 1030 µM)
MIC [3]: 500 µg/mL (≈ 1030 µM)
MIC (Bifidobacterium longum [4]): 500 µg/mL (≈ 1030 µM)
MIC (Bifidobacterium bifidum [5]): 500 µg/mL (≈ 1030 µM)
MIC (Bifidobacterium longum [6]): 250 µg/mL (≈ 516 µM)
MIC (Bifidobacterium breve [7]): 500 µg/mL (≈ 1030 µM)
MIC [8]: 250 µg/mL (≈ 516 µM)
MIC [9]: > 500 µg/mL
MIC (Bifidobacterium bifidum [10]): 125 µg/mL (≈ 258 µM)
MIC (Bifidobacterium longum [11]): 500 µg/mL (≈ 1030 µM)
MIC (Bifidobacterium longum [12]): 500 µg/mL (≈ 1030 µM)
MIC (Bifidobacterium longum [13]): 500 µg/mL (≈ 1030 µM)
MIC (Bifidobacterium bifidum [14]): > 500 µg/mL
MIC (Bifidobacterium longum [15]): 500 µg/mL (≈ 1030 µM)
MIC [16]: > 500 µg/mL
MIC (Bifidobacterium longum [17]): 250 µg/mL (≈ 516 µM)
MIC (Bifidobacterium breve [18]): > 500 µg/mL
MIC (Bifidobacterium bifidum [19]): 500 µg/mL (≈ 1030 µM)
MIC (Bifidobacterium animalis [20]): 500 µg/mL (≈ 1030 µM)
MIC (Bifidobacterium longum [21]): 250 µg/mL (≈ 516 µM)
MIC (Bifidobacterium breve [22]): 500 µg/mL (≈ 1030 µM)
MIC (Bifidobacterium longum [23]): 500 µg/mL (≈ 1030 µM)
MIC (Bifidobacterium bifidum [24]): 500 µg/mL (≈ 1030 µM)
MIC (Bifidobacterium bifidum [25]): 250 µg/mL (≈ 516 µM)
MIC (Bifidobacterium breve [26]): 500 µg/mL (≈ 1030 µM)
MIC (Bifidobacterium bifidum [27]): 0.98 µg/mL (≈ 2.02 µM)
MIC (Bifidobacterium bifidum [28]): > 500 µg/mL
MIC (Bifidobacterium breve [29]): 500 µg/mL (≈ 1030 µM)
MIC (Bifidobacterium animalis [30]): 500 µg/mL (≈ 1030 µM)
MIC (Bifidobacterium breve [31]): 500 µg/mL (≈ 1030 µM)
MIC (Bifidobacterium longum [32]): 250 µg/mL (≈ 516 µM)
MIC (Bifidobacterium animalis [33]): 500 µg/mL (≈ 1030 µM)
MIC (Bifidobacterium longum [34]): 250 µg/mL (≈ 516 µM)
MIC (Bifidobacterium longum [35]): 500 µg/mL (≈ 1030 µM)
MIC (Bifidobacterium animalis [36]): 500 µg/mL (≈ 1030 µM)
MIC (Bifidobacterium breve [37]): 500 µg/mL (≈ 1030 µM)
MIC [38]: 500 µg/mL (≈ 1030 µM)
MIC [39]: > 500 µg/mL
MIC (Bifidobacterium breve [40]): > 500 µg/mL
MIC (Bifidobacterium longum [41]): 250 µg/mL (≈ 516 µM)
MIC (Bifidobacterium longum [42]): 500 µg/mL (≈ 1030 µM)
MIC [43]: 500 µg/mL (≈ 1030 µM)
MIC (Bifidobacterium bifidum [44]): 500 µg/mL (≈ 1030 µM)
MIC [45]: > 500 µg/mL
MIC (Bifidobacterium bifidum [46]): 500 µg/mL (≈ 1030 µM)
MIC [47]: 500 µg/mL (≈ 1030 µM)
SMILES: NC[C@H]1O[C@H](O[C@H]2[C@H](O)[C@@H](O[C@H]3O[C@H](CO)[C@@H](O)[C@H](N)[C@H]3O)[C@H](N)C[C@@H]2N)[C@H](O)[C@@H](O)[C@@H]1O [KANAMYCIN]
